Measurements as given in publication PMC7616937 (Chemical communications (Cambridge, England), 2019).
Peptide text beside a SMILES is read from it.

Key:
[1] = Kinetics of fiber formation by TEM imaging; assay type: physicochemical; details: Fig. 2a, b
[2] = Kinetics of fibrillation by Thioflavin T; assay type: physicochemical; details: Fig. 3g
Method in brief: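 Peptide fibrillation was tracked by Thioflavin T fluorescence, either with peptide alone or with lipid vesicles mimicking mammalian plasma membranes. The vesicles were made of 1,2-dioleoyl-sn-glycero-3-phosphocholine (DOPC), cholesterol and sphingomyelin.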

neuronal dysfunction = details: observation from the literature, no reference printed at b17; compare b4, ref 7a; cited from earlier work

CC(=O)N[C@@H](CCCCN)C(=O)N[C@@H](CC(C)C)C(=O)N[C@H](C(=O)N[C@@H](Cc1ccccc1)C(=O)N[C@@H](Cc1ccccc1)C(=O)N[C@@H](C)C(=O)N[C@@H](CCC(=O)O)C(N)=O)C(C)C [Aβ(16-22), Ac-KLVFFAE-NH2] (Ac-KLVFFAE-NH2)
time to mature fibers / completion of self-assembly [1]: four to seven days
ThT fluorescence during kinetic measurement ([2]; peptide only, without lipid vesicles, followed for 96 hours): dramatic increase in fluorescence
effect of addition of lipid vesicles on ThT fluorescence / fibrillation ([2]; with DOPC/Chol/Sph lipid vesicles): inhibition of the fibrillation process

Aβ(1-42): full length Aβ peptide
toxicity (neuronal dysfunction): high toxicity
